The source made the active and inactive calls. The rule behind the calls is not given here.
Assays:
HepG2 [1] = experiment: Cytoprotection against rotenone-induced mitochondrial dysfunction in human HepG2 cells assessed as acute ATP rescue at 10 uM co-treated with rotenone for 1 hr by luciferase-based assay relative to control; assay type: functional
Summary of the method: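 HepG2 cells, 15 000 per well, attached overnight; after 24 h co-incubated with quinone (10 µM) and rotenone (10 µM) for 1 hour in glucose-free growth media. ATP then measured immediately by luciferase reaction, expressed as percentage of untreated (no rotenone) control.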

Rattus norvegicus = organism: Rattus norvegicus; experiment: Cytoprotection against rotenone-induced mitochondrial dysfunction in rat RGC5 cells assessed as increase in cell viability by measuring ATP levels at 10 uM preincubated for 48 hrs followed by rotenone-induction and measured after 24 hrs by luciferase-based assay; assay type: functional
HepG2 [2] = experiment: Cytoprotection against rotenone-induced mitochondrial dysfunction in human HepG2 cells assessed as increase in cell viability by measuring ATP levels at 10 uM preincubated for 48 hrs followed by rotenone-induction and measured after 24 hrs by luciferase-based assay; assay type: functional
Summary of the method: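 5000 HepG2 cells per well preincubated with quinone (10 µM) for 2 days, then challenged with rotenone (1 µM) for 6 hours in HBSS. Post-incubated with quinone alone in HBSS for a further 24 h. Viability read as ATP content by luciferase reaction, as percentage of untreated (no rotenone) control. 3 independent experiments, n = 6 wells each; error bars SD.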

[3] = Ratio of IC50 for cytotoxicity against rat RGC5 cells to IC50 for cytotoxicity against human HepG2 cells
[4] = Electrochemical behavior of the compound assessed as redox potential (Ered) corrected toward saturated calomel reference electrode by cyclic voltammetry
[5] = Electrochemical behavior of the compound assessed as redox potential (Eox) corrected toward saturated calomel reference electrode by cyclic voltammetry

SMILES | Activity (HepG2 [1]) | Activity (HepG2 [2]) | Ratio IC50 [3] | also measured
CCOC(=O)CCC1=C(C)C(=O)c2ccccc2C1=O | <30% | inactive | 2 | Activity (Rattus norvegicus): Active
CCCCOC(=O)CCCC1=C(C)C(=O)c2ccccc2C1=O | <30% |  | 2 | 
CC1=C(CCCC(=O)NCC(=O)OC(C)(C)C)C(=O)c2ccccc2C1=O |  | 90 - 100% |  | 
CC1=C(CCCCC(=O)O)C(=O)c2ccccc2C1=O | 60 - 90% | Active |  | 
C=CCCCCCCCCC1=C(C)C(=O)c2ccccc2C1=O | 60 - 90% |  | 2 | 
CC1=C(CCCC(=O)NCCc2c[nH]c3ccccc23)C(=O)c2ccccc2C1=O | 100% | 100% |  | 
CCC[C@H](NC(=O)CCCC1=C(C)C(=O)c2ccccc2C1=O)C(=O)OC(C)(C)C |  | 90 - 100% |  | 
CCCCCCCC1=C(C)C(=O)c2ccccc2C1=O | 60 - 90% | Active | 2 | Activity (Rattus norvegicus): Active
CC1=C(CCC(F)(F)F)C(=O)c2ccccc2C1=O | 60 - 90% |  |  | 
CCCCCCCC/C=C\CCCCCCCC1=C(C)C(=O)c2ccccc2C1=O |  |  | 2 | 
COC(=O)[C@@H](NC(=O)CCCC1=C(C)C(=O)c2ccccc2C1=O)c1ccccc1 |  | 90 - 100% |  | 
CC1=C(CCCc2ccccc2)C(=O)c2ccccc2C1=O |  |  | 2 | 
CCCCCCOC(=O)CCCC1=C(C)C(=O)c2ccccc2C1=O | <30% |  | 2 | 
CC1=C(CC(C)(O)C(F)(F)F)C(=O)c2ccccc2C1=O (stereo unspecified) | 60 - 90% |  |  | 
CC1=C(CCCC(=O)N[C@@H](Cc2ccc(OC(=O)CCCC3=C(C)C(=O)c4ccccc4C3=O)cc2)C(=O)OC(C)(C)C)C(=O)c2ccccc2C1=O |  | 90 - 100% |  | 
CCOC(=O)CCCC1=C(C)C(=O)c2ccccc2C1=O | <30% |  | 2 | 
CC1=C(CCC2CCCC2)C(=O)c2ccccc2C1=O | 60 - 90% |  | 2 | 
CCCCCCC1=C(C)C(=O)c2ccccc2C1=O | 60 - 90% | Active | 2 | Activity (Rattus norvegicus): Active
CCCCCCCCCCC1=C(C)C(=O)c2ccccc2C1=O |  | inactive | 2 | Activity (Rattus norvegicus): inactive
CC1=C(CCCC(=O)N[C@@H](Cc2ccc(O)cc2)C(=O)OC(C)(C)C)C(=O)c2ccccc2C1=O | 90% | inactive |  | 
CC1=C(CCCC(=O)N[C@@H](Cc2ccccc2)C(=O)O)C(=O)c2ccccc2C1=O | 5 - 70% | 90 - 100% |  | 
CC1=C(CCC(=O)O)C(=O)c2ccccc2C1=O | 60 - 90% | Active | 2 | 
COC(=O)[C@H](NC(=O)CCCC1=C(C)C(=O)c2ccccc2C1=O)c1ccccc1 |  | 90 - 100% |  | 
CC1=C(CCC(C)C)C(=O)c2ccccc2C1=O |  |  | 2 | 

SMILES | Activity (HepG2 [1]) | Activity (HepG2 [2]) | Ratio IC50 [3] | also measured
CC1=C(CCCC(=O)N[C@@H](CC(C)C)C(=O)OC(C)(C)C)C(=O)c2ccccc2C1=O | 90% | inactive |  | 
CC1=C(CCCC(=O)N[C@H](CO)Cc2ccccc2)C(=O)c2ccccc2C1=O | 100% | 100% |  | 
CC1=C(CCCC(=O)NCCc2ccc(O)cc2)C(=O)c2ccccc2C1=O | 100% | 100% |  | 
COC1=C(OC)C(=O)C(CCCCCCCCCCO)=C(C)C1=O [IDEBENONE] | 60 - 90% |  |  | Activity [4]: -0.714 V; Activity [5]: -0.637 V
CCCCCCCCC1=C(C)C(=O)c2ccccc2C1=O | 60 - 90% | Active | 2 | Activity (Rattus norvegicus): Active
CCCCCCOC(=O)CCC1=C(C)C(=O)c2ccccc2C1=O | <30% |  | 2 | 
CC1=C(CC(C)CCCC(C)C)C(=O)c2ccccc2C1=O (stereo unspecified) | 60 - 90% |  | 2 | 
CC1=C(CCCC(=O)N2CCC[C@H]2C(=O)OC(C)(C)C)C(=O)c2ccccc2C1=O |  | 90 - 100% |  | 
CC1=C(CCCCCC(=O)O)C(=O)c2ccccc2C1=O | 60 - 90% | Active |  | 
CC1=C(CCC(C)O)C(=O)c2ccccc2C1=O (stereo unspecified) | 60 - 90% | Active | 2 | Activity (Rattus norvegicus): Active
CC1=C(CCCC(=O)N2CCC[C@H]2C(=O)O)C(=O)c2ccccc2C1=O | 5 - 70% |  |  | 
C=CCCC1=C(C)C(=O)c2ccccc2C1=O | 60 - 90% |  | 2 | 
COC(=O)[C@H](Cc1ccccc1)NC(=O)CCCC1=C(C)C(=O)c2ccccc2C1=O |  | 90 - 100% |  | 
CCCCOC(=O)CCC1=C(C)C(=O)c2ccccc2C1=O | <30% |  | 2 | 
CC1=C(CCCCCCCCC2CO2)C(=O)c2ccccc2C1=O (stereo unspecified) | 60 - 90% |  | 2 | 
CC1=C(CCCCCCCCCCO)C(=O)c2ccccc2C1=O |  | Active | 2 | Activity [4]: -0.845 V; Activity (Rattus norvegicus): Active; Activity [5]: -0.768 V
CC1=C(CC2CCC(=O)O2)C(=O)c2ccccc2C1=O (stereo unspecified) | 60 - 90% |  | 2 | 
CC1=C(CC[C@@H](C)[C@H]2CC[C@H]3[C@@H]4CC[C@@H]5C[C@H](O)CC[C@]5(C)[C@H]4C[C@H](O)[C@]23C)C(=O)c2ccccc2C1=O |  |  | 2 | 
COc1ccc(CC2=C(C)C(=O)c3ccccc3C2=O)cc1OC | 60 - 90% |  | 2 | 
CC1=C(CCCC(=O)N[C@@H](Cc2ccccc2)C(=O)OC(C)(C)C)C(=O)c2ccccc2C1=O |  | 90 - 100% |  | 
CC(=O)CCC1=C(C)C(=O)c2ccccc2C1=O | 60 - 90% | Active | 2 | Activity (Rattus norvegicus): Active
CC1=C(CCCC(=O)N[C@@H](CC(C)C)C(=O)O)C(=O)c2ccccc2C1=O | 5 - 70% |  |  | 
COc1ccc(CCNC(=O)CCCC2=C(C)C(=O)c3ccccc3C2=O)cc1OC | 100% | 100% |  | 
